High-throughput results from PubChem.
CHO-K1 Ca antag: M1 antagonist counterscreen hit in parental CHO-K1 cells; ATP-induced calcium, Fluo-8 fluorescence; 0.6% of 360,000 active; inhibition, % at 3 µM;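 active = inhibition above a per-plate cutoff, the plate's mean sample inhibition plus 3 SD, cut at about 24% in these data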;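 note: 0% = DMSO plus EC80 ATP and 100% = DMSO alone without ATP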
CHO-K1 Ca PAM: nonselective activator or artifact in parental CHO-K1 calcium assay | ATP EC20, Fluo-8 calcium fluorescence; 0% at ATP EC20, 100% at ATP max | activation, % at 3 µM | 0.02% of 360,000 active;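 active = activation above the run cutoff, the mean activation of all test compounds plus 3 SD, cut at about 40% in these data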;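 note: peak over basal fluorescence ratio in a 140 s read after ATP addition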
CHO parental Ca: signal in parental CHO cells, OX1R antagonist counter-screen. inhibition, % at 5.6 µM. 0.63% of 330,000 active. parental CHO-K1, ATP-induced calcium, Fluo-8 fluorescence. AID 463079;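 active = inhibition above that plate's mean sample inhibition plus 3 SD, cut at about 26% in these data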;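 note: 0% = ATP-challenged DMSO wells and 100% = DMSO wells without ATP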
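test system = CHO parental line | reagent = ATP stimulus | measured by = intracellular calcium via Fluo-8 no-wash fluorescent dye | control set = ATP and no-ATP DMSO wells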
OX1R antag-1: blocks the human orexin 1 receptor | 1.8% of 330,000 active | O43613 | OX1R-expressing cells, FRET antagonist read-out | inhibition, % at 6.6 µM; in the data active = inhibition mostly above about 38%, no sharp cut-off; inactive = mostly below about 40%;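 note: 0% = agonist challenge alone and 100% = reference antagonist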
Target sequence (O43613 whole entry, looked up): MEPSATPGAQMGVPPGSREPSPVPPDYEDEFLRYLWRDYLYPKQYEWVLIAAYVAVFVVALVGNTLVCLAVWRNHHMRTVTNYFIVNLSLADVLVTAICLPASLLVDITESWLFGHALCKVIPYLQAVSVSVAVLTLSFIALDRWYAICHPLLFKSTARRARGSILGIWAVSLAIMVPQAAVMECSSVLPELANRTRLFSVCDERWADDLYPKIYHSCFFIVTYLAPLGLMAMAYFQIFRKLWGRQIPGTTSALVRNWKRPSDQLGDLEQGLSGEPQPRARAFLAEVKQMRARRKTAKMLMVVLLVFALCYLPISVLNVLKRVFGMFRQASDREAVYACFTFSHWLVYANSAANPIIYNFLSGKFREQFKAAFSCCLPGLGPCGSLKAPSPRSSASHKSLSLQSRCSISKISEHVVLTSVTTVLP
OX1R antag-2: human HCRTR1 antagonism. inhibition, % at 5 µM. 0.43% of 330,000 active. O43613. CHO/OX1R cells, Fluo-8 calcium fluorescence, orexin A;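 active = inhibition above its plate's threshold, mean inhibition of all tested compounds on the plate plus 3 SD, cut at about 37% in these data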;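 note: 0% = orexin A challenge wells and 100% = SB-334867-A antagonist wells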
M1 ag parental: counter-screen for M1 agonists: effect in parental CHO-K1 cells; AID 602248; activation, % at 3 µM; 0.48% of 360,000 active; Fluo-8 calcium fluorescence; scaled to maximal ATP response, vehicle zero; in the data active = activation above about 15%;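 note: untransfected CHO-K1 host cells lacking M1 receptor as counterscreen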
* = called active by the depositor; x = no result given. Compounds with a hit are over-represented: about 2.9% of the library has one in this group of screens.

SMILES | CHO-K1 Ca antag | CHO-K1 Ca PAM | CHO parental Ca | OX1R antag-1 | OX1R antag-2 | M1 ag parental
CCN(CC)S(=O)(=O)c1ccc(N2CCCC2)c(NC(=O)CSCc2c(C)noc2C)c1 | -8 | -10 | x | x | x | 0
COc1ccc(C(O)c2nc(-c3ccc(N(C)C)cc3)cs2)cc1 (stereo not drawn) | 8 | -8 | x | x | x | 24*
COc1ccc(CNC(=O)c2ccc(N(C)S(=O)(=O)c3ccc(C)cc3)cc2)cc1 | 25* | -11 | 2 | 14 | 3 | 0
Cc1ccc(/C(N)=N/OC(=O)c2cccc(Cn3cc(C(F)(F)F)ccc3=O)c2)cc1 | -12 | 13 | -10 | 3 | -27 | 1
COc1cccc(N/N=C(\C#N)S(=O)(=O)C(C)(C)C)c1 | 12 | -5 | -8 | 14 | -7 | 1
O=C(COC(=O)c1cc(S(=O)(=O)Nc2ccccc2Cl)ccc1O)Nc1nc2ccccc2s1 | -5 | 19 | x | x | x | 7
CCN(C(=O)COC(=O)c1ccc([N+](=O)[O-])o1)C1CCCCC1 | -2 | -7 | 1 | 29* | -5 | 0
O=C(Cn1ccc([N+](=O)[O-])n1)NCc1nc2ccccc2[nH]1 | 0 | 18 | -12 | 37 | 3 | 17*
Cc1cc(OCC(=O)OCC(=O)N2CCCCC2)ccc1Cl | 9 | -1 | x | x | x | 2
N#C/C(=C\c1ccc(Sc2nc3ccccc3[nH]2)o1)c1ccccc1 | 12 | 4 | 32 | 74* | 56* | 13
O=C(Nc1ccccc1O)c1ccc([N+](=O)[O-])cc1 | -5 | 11 | 16 | 33* | -3 | 1
COc1ccc(-c2csc(NC(=O)c3ccccc3NS(=O)(=O)c3ccc(C)cc3)n2)cc1 | 23 | -9 | 7 | 43* | 11 | 11
S=C1NC2=C(CCCC2=C2SCCS2)C(c2ccccc2)N1 (stereo not drawn) | 25* | -10 | -25 | 8 | -12 | 5
CC1CN(S(=O)(=O)c2cc(C(=O)N(CCc3ccccc3)Cc3ccccc3)ccc2Cl)CC(C)O1 (stereo not drawn) | -14 | -3 | -16 | 24 | -27 | 0
COc1cccc(N=Nc2ccc3cccnc3c2O)c1 | 12 | -12 | 83* | 15 | 53* | 38*
CC(C)OC(=O)NCCOC(=O)Nc1ccc(Cl)c(Cl)c1 | 17 | 8 | 50* | 38 | 40 | 6
Cc1ccc(Cl)c(NC(=O)COC(=O)c2cc[n+]([O-])cc2)c1Cl | 9 | -22 | -11 | 12 | -6 | 0
O=C(N/N=C/c1ccco1)C1CCCC1 | -5 | 9 | -6 | 24 | -9 | 0
O=S(=O)(c1ccccc1F)N1CCN(c2nc(-c3cccnc3)nc3ccccc23)CC1 | 6 | 7 | -23 | 8 | 6 | 6
Cc1ccc(Cn2cc(CN3CC(N4CCN(Cc5ccccc5F)CC4)CS3(=O)=O)nn2)cc1 (stereo not drawn) | 12 | -6 | x | x | x | 2
O=C1OC(c2ccccc2)=N/C1=C/c1cccc(OC(=O)c2cccs2)c1 | 43* | 7 | -10 | 20 | -2 | 2
CC(CCc1ccccc1)NC(=O)C(Cc1ccccc1)NS(=O)(=O)c1cccs1 (stereo not drawn) | -5 | 6 | -21 | 38* | -18 | 0
NC(=O)c1ccsc1NC(=O)COC(=O)c1cccnc1Cl | -6 | -13 | -10 | 10 | -2 | 2
CCc1cc[n+](-c2nc3ccccc3nc2C(=C=[N-])C#N)cc1 | 8 | -3 | -2 | 74* | -14 | 0
N#C/C(=C\c1ccc(N2CCOCC2)o1)c1ccccc1 | -15 | -4 | -13 | 10 | -3 | 1
SMILES | CHO-K1 Ca antag | CHO-K1 Ca PAM | CHO parental Ca | OX1R antag-1 | OX1R antag-2 | M1 ag parental
COc1ccc(C)cc1NC(=O)C1CCN(S(=O)(=O)c2cccc3cccnc23)CC1 | 3 | 9 | -10 | 6 | -24 | 6
CCn1c2c(c(=N)c3c1CCC3)CCCC2 | -7 | 22 | -5 | 7 | -16 | 1
O=C(O)c1ccc(N2C(=O)c3cccc4c(C(=O)O)ccc(c34)C2=O)cc1 | 8 | -13 | -6 | 42 | -2 | 4
O=C(COC(=O)c1ccc(S(=O)(=O)N2CCCCC2)cc1)Nc1ccccc1 | -11 | 21 | -2 | -1 | 11 | 0
O=c1c2cccc3c2c(nn1CN1CCOCC1)-c1ccccc1-3 | 8 | 13 | -12 | 71* | 0 | 0
CCn1c(C)cc(O)c(C(=O)Nc2cccc(Cl)c2)c1=O | 3 | -15 | -9 | 3 | -8 | 0
CCCCn1c(N)c(N(CCC(C)C)C(=O)CCN2C(=O)C3CC=CCC3C2=O)c(=O)[nH]c1=O (stereo not drawn) | 0 | 17 | -15 | 15 | -29 | 2
O=[n+]1c2c(n([O-])c3cc(Br)ccc31)CCCC2 | -8 | 4 | -11 | 43 | -13 | 0
CCOc1ccccc1OCCCC(=O)N1CCN(S(=O)(=O)c2cc(F)ccc2F)CC1 | 28* | -18 | x | x | x | 0
N=c1oc2cc(O)ccc2cc1C(=O)Nc1ccc(F)cc1 | -1 | -1 | -3 | 3 | -13 | 1
Cc1ccc(Nc2cc(C)nn2-c2nc(C)cc(=O)[nH]2)cc1 | 21 | -3 | 55* | 10 | 41* | 0
CCc1nonc1NC(=O)c1oc2ccc(F)cc2c1C | -9 | -11 | 20 | 20 | 1 | 1
O=[N+]([O-])c1ccc(NN=C2CC3CCC2C3)c([N+](=O)[O-])c1 (stereo not drawn) | 13 | 2 | x | x | x | 8
O=C1c2ccccc2-c2nc3ccccc3cc21 | 10 | -6 | -3 | 58* | -3 | 1
COc1ccc(-c2c(-c3ccc(O)cc3O)n[nH]c2C(F)(F)F)cc1 | 12 | -20 | -14 | 7 | -3 | 0
CCc1cccc2c(C(=O)COC(=O)/C=C/c3ccccc3OC)c[nH]c12 | 7 | -5 | -14 | 63* | -5 | 0
CC(=O)c1cccc(OCc2cc(C(=O)N(C)Cc3nccs3)no2)c1 | -9 | 12 | x | x | x | 2
CCCN1C(=O)/C(=C/c2ccc(N3CCCC3)c(C)c2)NC1=S | 60* | 0 | 87* | 22 | 93* | 54*
Cc1cc(/C=C2/C(=O)N(C)C(=S)N2C)ccc1N1CCCC1 | 8 | -11 | 42* | 6 | 65* | 3
COc1ccc(OC)c(/C=C/C(=O)N(C)CC(=O)Nc2ccc(N3CCOCC3)cc2)c1 | -11 | 3 | -4 | -2 | 1 | 0
COc1ccccc1NC(=S)NCCSc1ccc(Cl)cc1 | 8 | 10 | -18 | 27 | -12 | 0
CCOC(=O)N1CCN(C(=O)CS(=O)(=O)c2cn(Cc3ccc(F)cc3)c3ccccc23)CC1 | -9 | 16 | -9 | 62* | 17 | 2
O=C(CSc1nnc(-c2cccc(Br)c2)o1)NCC1CCCO1 (stereo not drawn) | 26* | -12 | x | x | x | 0
CCOc1ccc(S(=O)(=O)N2CCCC2)cc1 | -14 | 24 | -6 | 3 | -11 | 1
COC(CNC(=O)c1ccc2nc3ccccc3c(=O)n2c1)OC | -7 | 9 | -9 | 38* | -14 | 1
